The values below come from ChEMBL document CHEMBL1131455, “5-HT3 antagonists derived from aminopyridazine-type muscarinic M1 agonists” (J Med Chem, 1998).

Each structure is given as a SMILES string.

Experiment [1] has as its target T1, Serotonin 3 (5-HT3) receptor (Rattus norvegicus, UniProt P35563+Q9JJ16).
T1 sequence (P35563 whole entry): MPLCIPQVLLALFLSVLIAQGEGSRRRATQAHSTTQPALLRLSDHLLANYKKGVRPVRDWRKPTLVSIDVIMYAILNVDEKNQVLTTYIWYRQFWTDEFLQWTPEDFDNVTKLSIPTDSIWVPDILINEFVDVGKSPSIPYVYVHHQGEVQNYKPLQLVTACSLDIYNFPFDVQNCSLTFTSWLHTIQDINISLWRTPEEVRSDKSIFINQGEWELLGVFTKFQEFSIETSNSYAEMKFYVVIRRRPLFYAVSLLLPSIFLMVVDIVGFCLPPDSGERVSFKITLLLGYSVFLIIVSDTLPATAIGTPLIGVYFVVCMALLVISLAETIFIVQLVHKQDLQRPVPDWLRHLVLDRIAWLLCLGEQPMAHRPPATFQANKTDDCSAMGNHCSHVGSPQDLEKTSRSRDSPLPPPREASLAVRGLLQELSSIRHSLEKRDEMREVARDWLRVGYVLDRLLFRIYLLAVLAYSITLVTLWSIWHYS
T1 sequence (Q9JJ16 whole entry): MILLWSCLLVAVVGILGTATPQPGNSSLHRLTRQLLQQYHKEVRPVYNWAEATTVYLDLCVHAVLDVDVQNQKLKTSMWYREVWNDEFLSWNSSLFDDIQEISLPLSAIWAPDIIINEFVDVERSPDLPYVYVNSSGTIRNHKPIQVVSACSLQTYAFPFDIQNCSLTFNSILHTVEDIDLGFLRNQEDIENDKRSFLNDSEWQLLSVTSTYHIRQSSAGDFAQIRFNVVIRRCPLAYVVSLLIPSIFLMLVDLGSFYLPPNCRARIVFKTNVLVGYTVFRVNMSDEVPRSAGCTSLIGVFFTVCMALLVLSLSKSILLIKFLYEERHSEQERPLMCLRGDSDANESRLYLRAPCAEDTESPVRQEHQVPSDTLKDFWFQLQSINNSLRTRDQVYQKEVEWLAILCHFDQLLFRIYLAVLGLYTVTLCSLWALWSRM
Description: Compound was evaluated for its binding affinity for 5-hydroxytryptamine 3 receptor by measuring displacement [3H]GR-65630 in rat cerebral cortex. Format: tissue-based.

Experiment [2] deals with Serotonin (5-HT) receptor. Put plainly: Potency was evaluated on rabbit heart serotonergic receptors. Further details: species or system Oryctolagus cuniculus.
Experiment [3] has as its target T1, Serotonin 3 (5-HT3) receptor. Put plainly: Compound was evaluated for its binding affinity for 5-hydroxytryptamine 3 receptor by measuring displacement [3H]GR-65630 in rat cerebral cortex. Format: tissue-based.
For experiment [4] the target is unchanged. Description: Compound was evaluated for its binding affinity for 5-hydroxytryptamine 3 receptor by measuring displacement of [3H]granisetron from rat cerebral cortex. Format: tissue-based. In a few lines: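 Male Sprague-Dawley rat cerebral cortex homogenized in cold 50 mM HEPES pH 7.5, then washed three times by centrifugation (48000g, 4 °C); roughly 2.5 mg protein/mL. […] Filters were presoaked 2 h in 0.3% polyethylenimine. Nonspecific binding defined with 100 nM zacopride; bound counted by liquid scintillation.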

The target of experiment [5] is T2, Muscarinic acetylcholine receptor M1 (Rattus norvegicus, UniProt P08482).
T2 sequence (P08482 whole entry): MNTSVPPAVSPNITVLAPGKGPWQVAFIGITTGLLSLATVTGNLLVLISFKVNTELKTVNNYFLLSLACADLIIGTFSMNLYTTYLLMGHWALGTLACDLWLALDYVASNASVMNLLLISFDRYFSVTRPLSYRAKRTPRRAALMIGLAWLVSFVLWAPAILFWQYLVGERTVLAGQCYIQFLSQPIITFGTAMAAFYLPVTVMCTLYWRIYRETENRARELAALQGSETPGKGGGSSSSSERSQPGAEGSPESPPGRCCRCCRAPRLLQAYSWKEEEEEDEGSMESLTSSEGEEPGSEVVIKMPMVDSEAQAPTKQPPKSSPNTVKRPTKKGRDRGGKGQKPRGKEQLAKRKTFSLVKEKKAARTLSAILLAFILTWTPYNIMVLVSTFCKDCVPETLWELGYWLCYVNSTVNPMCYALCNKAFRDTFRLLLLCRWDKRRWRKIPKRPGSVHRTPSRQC
Put plainly: Compound was evaluated for its binding affinity for Muscarinic acetylcholine receptor M1 by measuring displacement of [3H]- pirenzepine from rat hippocampus. Format: tissue-based. In a few lines:
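Adult rat hippocampus homogenized 1:200 w/v in 50 mM Na/K phosphate pH 7.4 with 1 mM EDTA and 0.1 mM PMSF. 0.5 mg tissue competed against [3H]pirenzepine (0.7-1 nM) for 2 h 30 min at 25 °C. Bound separated by filtration on 0.3% polyethylenimine-treated GF/C filters. Atropine defined nonspecific binding.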

In experiment [6] the target is T3, Muscarinic acetylcholine receptor M2 (Rattus norvegicus, UniProt P10980).
T3 sequence (P10980 whole entry): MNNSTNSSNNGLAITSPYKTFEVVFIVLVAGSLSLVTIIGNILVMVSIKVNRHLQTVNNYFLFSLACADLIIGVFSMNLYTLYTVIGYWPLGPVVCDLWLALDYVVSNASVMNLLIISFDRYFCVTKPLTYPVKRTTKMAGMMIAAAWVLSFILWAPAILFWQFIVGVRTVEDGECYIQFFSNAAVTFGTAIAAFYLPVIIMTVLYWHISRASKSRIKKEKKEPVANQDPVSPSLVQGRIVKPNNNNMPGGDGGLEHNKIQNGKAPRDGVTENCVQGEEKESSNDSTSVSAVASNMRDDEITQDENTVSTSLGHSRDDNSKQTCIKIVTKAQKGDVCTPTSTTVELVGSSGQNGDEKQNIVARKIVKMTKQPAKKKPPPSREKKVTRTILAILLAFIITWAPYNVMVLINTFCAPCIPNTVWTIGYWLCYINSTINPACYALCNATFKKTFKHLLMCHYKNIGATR
Description: Compound was evaluated for its binding affinity for Muscarinic acetylcholine receptor M2 by measuring displacement of [3H]- NMS ligand from rat cardiac cells. In a few lines: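 Adult rat cardiac cells homogenized 1:200 w/v in 50 mM sodium phosphate pH 7.4. Competition run with 0.2 nM [3H]NMS, 0.5 mg tissue and varying unlabeled ligand concentrations for 1 h at 37 °C. Bound separated by GF/C filtration. Atropine used for nonspecific binding.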
A general note: Displacement assays read how much labelled ligand stays bound in the presence of the test substance.

For orientation: Ki means the equilibrium dissociation constant of an inhibitor or competing ligand from its target. Regarding `CN1[C@@H]2CC[C@H]1C[C@@H](OC(=O)c1cc(Cl)cc(Cl)c1)C2` [BEMESETRON], in experiment [1], affinity was put at a Ki of 0.054 µM.
What is called pA2 is a measure of antagonist potency on a negative log scale. A high value points to higher antagonist potency. In experiment [2], `O=C(OC1C2CC3CC1N2CC3=O)c1c[nH]c2ccccc12` (configuration not stated) returned a pA2 of 9.8.
In general, IC50 refers to the concentration needed to halve the response being measured. Turning to `Cn1cc(-c2noc(C3CN4CCC3CC4)n2)c2ccccc21` (configuration not stated), the IC50 in experiment [3] turned out to be 0.0014 µM.
In experiment [1], `CCN(CC)CCNC(=O)c1cc(Cl)c(N)cc1OC` [METOCLOPRAMIDE] gave a Ki of 0.348 µM.
On the same count and under the same terms, as for `CN1[C@@H]2CC[C@H]1C[C@@H](OC(=O)c1c[nH]c3ccccc13)C2` [TROPISETRON], the figure is 0.0032 µM.
Take `CN1CCN(c2nncc3ccccc23)CC1`: in experiment [4], the IC50 was 0.01 µM. In addition, the Ki in experiment [5] is 10 µM; in experiment [6], 38 µM.
As to `CN1CCN(c2cc(-c3ccccc3)cnn2)CC1`, in experiment [4], the IC50 came out at 0.036 µM. Further, the values for the Ki in experiment [5] and in experiment [6] were 62 µM and 80 µM, respectively.
For `CN1CCN(c2nnc(-c3ccccc3)c3ccccc23)CC1` the same measures were 0.37 µM, 13 µM and 116 µM.
`CN1CCN(c2ccc(-c3ccccc3)nn2)CC1` had an IC50 in experiment [4] of 0.425 µM. The Ki was found to be 15.6 µM in experiment [5] and 71 µM in experiment [6].
